This is an account of results in ChEMBL document CHEMBL4513216, “Probing the Open Global Health Chemical Diversity Library for Multistage-Active Starting Points for Next-Generation Antimalarials” (ACS Infect Dis, 2020).

The nature of this data set: Toxicity liver stage against HepG2, at 10uM. In kind it is cell-based. Further details: test concentration 10 uM, cell line HepG2-A16-CD81EGFP. Conditions: human, HepG2-A16-CD81EGFP cells; read-out: INHIBITION
The method, boiled down:
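Uninfected HepG2-A16-CD81EGFP cells, 3 × 10^3 per well, 1536-well, plated on prespotted compound at 10 μM final, parasite-free screening media added to match infected plates; puromycin 10 μM positive, DMSO 0.5% negative; run in parallel with 48 h PbLuc assay at 37 °C, 5% CO2; viability by CellTiter-Glo luminescence, normalized to controls.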
Turning to `CCCc1ccc2oc(C(=O)N3CCN(CCC(N)=O)CC3)c(C)c2c1`, the cytotoxicity at 10 µM came out at 0.424%.
To `CCCn1nnnc1COc1cc(OC)ccc1C(=O)OC` belongs -2.04%; to `O=C(NC[C@H]1OC[C@@H](NC2CCC2)[C@@H]1O)c1cccs1`, 1.76%; to `c1ccc(-c2nnc([C@H]3CCN(C4CCOCC4)C3)o2)cc1`, -1.05%.
For `CCC1CN(CC(=O)NCCN2CCCC2)c2ccccc2S1` (stereo unspecified), the cytotoxicity at 10 µM was -13.1%.
To `COCCNC(=O)c1cccnc1Sc1cc(OC)ccc1OC` belongs 0.734%; to `Cc1ccc(-c2nnc(CN3CCN(c4ccccn4)CC3)o2)cc1`, -5.34%.
The same measure for `CN1CC[C@H](N(C)Cc2ccccc2)C[C@H](O)C1`: -0.895%; for `O=S(=O)(NCC(O)c1cccs1)c1ccccc1Cl` (stereo unspecified): -67%.
The same measure for `O=C1CC[C@@H]2[C@@H](CCN2C(=O)C2CCOCC2)N1CC1CC1`: 10.9%; for `COc1cccc(S(=O)(=O)N2CCCc3c(OC)nn(C)c3C2)c1`: -120%; for `Cc1ccnc(OC[C@]23COC[C@H]2CN(C(=O)c2ncccn2)C3)n1`: -3.18%.
Take `CCOCC1CN(C(=O)c2ccco2)Cc2cnn(C)c21` (stereo unspecified): the cytotoxicity at 10 µM was 6.14%.
The same measure for `Cc1ccc(N2CCc3ncc(CNc4ccccn4)n3CC2)nn1`: 5.41%.
As to `O=C(O)c1nnn(-c2ccc(C(F)(F)F)cc2)c1-c1ccncc1`, the cytotoxicity at 10 µM is 7.33%.
The same measure for `CCOCCCNC(=O)CN(c1ccc(C)c(C)c1)S(C)(=O)=O`: 7.74%; for `Cn1cc(C(=O)NC[C@@H]2OC[C@H]3CN(S(C)(=O)=O)CC[C@H]32)cn1`: -9.12%.
To `COc1ccc(C2=Nn3c(CCCN)nnc3-c3ccccc3C2)cc1` belongs 3.07%; to `CSCc1cccc(S(=O)(=O)NCCCN2CCOCC2)c1`, -8.63%; to `O[C@@H]1C[C@H]2CN(Cc3ccccc3)[C@H](Cc3ccccc3)CN2C1`, -0.658%.
The same measure for `Cc1cccc(CNC(=O)CC2CCN(Cc3ccccn3)CC2)n1`: 10.1%.
As for `CCN1CCCC1CNCc1cc2cc(OC)c(OC)cc2[nH]c1=O` (stereo unspecified), the cytotoxicity at 10 µM was determined as 2.63%.
In the case of `Cc1ccc(N2CCOC(C)(C(=O)N(C)C)C2)nn1` (stereo unspecified), the cytotoxicity at 10 µM was -4.43%.
The same measure for `COc1ncc(CN(C)C2CCN(C(C)C)CC2)cn1`: 5.15%; for `O=C(NCc1ccccn1)c1cnc(C2CCCN2)cn1` (stereo unspecified): 3.62%.
To `COc1ccccc1-c1ccccc1CC1(C(=O)O)CCNCC1` belongs -0.782%; to `Cc1cc(C2CCCCN2C(=O)c2cccn2C)nc2nccn12` (stereo unspecified), -17.6%; to `Cc1cc(C(N)=O)nc(C2(C)CCCN2Cc2cnn(C)c2)n1` (stereo unspecified), -23.6%.
To `CNc1cc(C2CCCN(Cc3ccccc3OCC(=O)O)C2)ccn1` (stereo unspecified) belongs -24.8%; to `CNCC(=O)N1CCCCC1c1nccc(C)n1` (stereo unspecified), -15.4%; to `CC(=O)N1CCN(c2cc(CCNC(=O)C(C)C)nc(C3CC3)n2)CC1`, -21.3%.
In the case of `CC1CS(=O)(=O)CCN1Cc1ccccc1OCC(F)(F)F` (stereo unspecified), the cytotoxicity at 10 µM is -4.86%.
With `CC(C)n1nc2c(cc1=O)CN(CC1CCCCO1)CC2` (stereo unspecified), the cytotoxicity at 10 µM was found to be 14.5%.
For the compound `CC(c1nc(-c2cccnc2)no1)N(C)CCCOc1ccccc1` (stereo unspecified), the cytotoxicity at 10 µM is -2.14%.
To `CN(Cc1nnc2n1CCC2)C(=O)c1ccc(=O)n(C)n1` belongs -8.16%.
As to `N#CC(NC(=O)CNC(=O)c1ccccc1)c1ccsc1` (stereo unspecified), the cytotoxicity at 10 µM was determined as 1.8%.
To `O=C(NCCNc1ccccn1)NC1CCCC1` belongs -5.81%; to `COCc1nc(C(=O)OCC2CCN(c3ccccc3)C2)cs1` (stereo unspecified), -1.31%; to `O=C(NCCc1ccn(-c2ccc(F)cc2)n1)C1CCCOC1` (stereo unspecified), 6.65%.
To `CC(C)C(Sc1cccs1)C(=O)NCc1cccnc1` (stereo unspecified) belongs -5.15%; to `COc1ccccc1CN(CC1CCCO1)C(=O)c1csnn1` (stereo unspecified), -0.636%.
The same measure for `COCc1nc2cc(NCc3ccncc3)ccc2o1`: -3.3%; for `CC(CNC(=O)N1CCN(c2cnccn2)CC1)Cc1cccs1` (stereo unspecified): 1.7%.
Take `N#Cc1cccc(NC(=O)N[C@H](CO)c2ccccc2)c1`: the cytotoxicity at 10 µM was -12.2%.
Regarding `N#Cc1ccc(OCCOc2ccccc2C(=O)N2CCOCC2)cc1`, the cytotoxicity at 10 µM is -7.38%.
To `CS(=O)(=O)NCC1CCCN(Cc2ccc(F)c3cccnc23)C1` (stereo unspecified) belongs -12.6%; to `COc1cc(C)sc1C(=O)N1CCC(Nc2cccnc2)CC1`, -5.07%; to `Cc1cc(NC(C)c2n[nH]c(C)n2)n2nc(C)c(C)c2n1` (stereo unspecified), -11.4%.
On to `CC(C)=CCCC1(C)CCC(=O)N(CCNc2nc(C)cc(=O)[nH]2)C1` (stereo unspecified), for which the cytotoxicity at 10 µM was 3.18%.
To `COc1ccccc1C(=O)C1CCCN(c2cc(C#N)ccn2)C1` (stereo unspecified) belongs 7.56%; to `COc1nc(C)c(C(=O)N2CCC(C(O)Cc3ccccc3)CC2)s1` (stereo unspecified), 4.18%; to `NC1(C(=O)N2CCC(c3cc(-c4ccccc4Cl)n[nH]3)CC2)CCC1`, -3.66%.
Take `Cc1ccc(C(=O)N2CC(Oc3ccccc3C)C2)s1`: the cytotoxicity at 10 µM is 17.1%.
As to `CCc1nccn1CCCNC(=O)CN1CCN(c2ncccn2)CC1`, the cytotoxicity at 10 µM is -7.54%.
The same measure for `CSc1ccc(CN(CCO)C(=O)CCNC(C)=O)cc1`: 5.42%.
The same measure for `Cc1ccc(OCC2CCCN(C(=O)CCn3ccccc3=O)C2)cc1` (stereo unspecified): -4.27%; for `CC(C)(CN1CCC(Cc2ccc(C(=O)O)cc2)C1)N1CCOCC1` (stereo unspecified): 2.17%; for `CC(Cc1cn(CCc2n[nH]c(=O)[nH]2)nn1)c1ccccc1` (stereo unspecified): -0.591%.
The same measure for `Cc1nnsc1CN(C)C(=O)c1ccc(CSc2nnc[nH]2)o1`: -3.33%.
In the case of `Cn1cc(Cl)cc1C(=O)N1CCC2(CCCN(CC3CC3)C2=O)C1` (stereo unspecified), the cytotoxicity at 10 µM turned out to be 1.96%.
Regarding `Cc1nc2c(c(N3CCC(CCn4cccn4)CC3)n1)CCNCC2`, the cytotoxicity at 10 µM was 4.3%.
With `CCS(=O)(=O)N[C@H]1CN(CC(C)(C)N2CCOCC2)C[C@@H]1C1CC1`, the cytotoxicity at 10 µM stood at 1.04%.
The same measure for `CC(C)=CCN1C[C@@H]2CN(C(=O)c3cnccc3C)C[C@]2(C(=O)O)C1`: 2.85%.
To `Cc1cc(C(F)(F)F)cc(=O)n1CCn1cc(Cl)cn1` belongs 0.382%; to `CC(C)(C)N1CC(C(=O)N2CC(Oc3ccc(F)cc3)C2)CC1=O` (stereo unspecified), 1.88%; to `c1ccc(C2CCCN(Cc3cc4n(n3)CCNC4)CC2)cc1` (stereo unspecified), 1.9%.
For `Cc1ccc(OCC2CCCN(C(=O)Cn3ccccc3=O)C2)cc1` (stereo unspecified), the cytotoxicity at 10 µM was determined as 0.55%.
As for `COCCN1CCCC(c2nc3c([nH]2)CC(C)(C)CNC3=O)C1` (stereo unspecified), the cytotoxicity at 10 µM is -11.6%.
The same measure for `Cc1cccnc1NCCNC(=O)[C@H]1CNC[C@@H](C(=O)N2CCCC2)C1`: -11.3%; for `COc1ncccc1C(=O)NCC(C)Oc1cccnc1` (stereo unspecified): -8.45%; for `COCCN(C)C(=O)Cn1cccc(OC)c1=O`: -14.8%.
The same measure for `c1csc(-c2nc(CNC3CCc4ncnn4C3)co2)c1` (stereo unspecified): -5.69%.
The same measure for `Cc1cnn(CCNCC(=O)NCc2ccccc2)c1`: -4.25%; for `CC(NC(=O)NCC1(N2CCCCC2)CCCCC1)c1nncn1C` (stereo unspecified): -9.78%; for `CN(Cc1nnc(-c2ccco2)o1)C1CCCN(c2cccnn2)C1` (stereo unspecified): -7.39%.
Take `COc1cccc(COCC(=O)N2CCCC(n3ccnc3C)C2)c1` (stereo unspecified): the cytotoxicity at 10 µM is -7.77%.
For the compound `Clc1ccccc1-c1nc(CNCCn2cccn2)cs1`, the cytotoxicity at 10 µM was -3.45%.
To `O=C(c1cnc(-c2cccs2)s1)N1CCCN2CCCC2C1` (stereo unspecified) belongs -13.9%.
To `Cc1cccc(C(=O)NCc2ccnc(N(C)C)c2)n1` belongs 3.22%.
The same measure for `Cn1cnnc1C1CCCN(C(=O)NCCNc2ccccn2)C1` (stereo unspecified): 2.21%; for `CC(=O)NC1CCN(c2cnc(C3CCNCC3)cn2)CC1`: 8%; for `CN(C)CCN(Cc1ccccn1)Cc1ccnn1C1CCCCO1` (stereo unspecified): 1.6%.
For `Cc1c[nH]nc1C1CCCN1Cc1nccn1C` (stereo unspecified), the cytotoxicity at 10 µM is -3.34%.
The same measure for `CS(=O)(=O)N1CCO[C@@H]2CN(Cc3ccncc3)C[C@@H]2C1`: 4.5%; for `CCc1nc2ccccc2c(=O)n1CC1(O)CCN(C(=O)C2CC2)CC1`: -18.3%; for `Cc1occc1C(=O)N1CCOCC2(CCN(Cc3nccs3)C2)C1` (stereo unspecified): -6.34%.
To `NCCc1c(-c2ccccc2)[nH][nH]c1=O` belongs 5.95%.
To `CN(C)C(=O)[C@H]1C[C@H]2[C@H](CCN2Cc2ccc3c(c2)OCO3)O1` belongs 2.36%.
For `Fc1cnc(N2CC[C@@H]3O[C@@H](COCc4ccccn4)CC[C@@H]32)nc1`, the cytotoxicity at 10 µM is 1.9%.
The same measure for `CN1CCCc2cc(-c3cncn3CC(=O)NC(C)(C)C)ccc21`: -28.9%; for `Cc1cccc(CN2CC[C@@H]3[C@@H](CO[C@H]3CNc3ncccn3)C2)n1`: -5.55%; for `COCC1CC2(CCN(Cc3cnn(C)c3)CC2)CN1c1ncccn1` (stereo unspecified): -8.19%.
The same measure for `Cc1noc(C)c1CN1CCO[C@H]2CN(Cc3cncn3C)C[C@H]21`: -1.62%; for `CN1CCC(NC(=O)[C@H]2CC[C@@H]3[C@@H](CCN3c3ncccn3)O2)CC1`: 7.43%; for `CC(=O)c1cc(C(=O)N2CC[C@H]3CC[C@@H](C2)N3C)c(=O)[nH]c1C`: 11.4%.
The same measure for `C=c1ccoc1=C1NN=C(CNCC2CCCN2c2cccnn2)O1` (stereo unspecified): -13.7%.
